High-throughput results: PubChem, Broad Institute
HIV Env fusion = blocks HIV Env-driven cell-cell fusion; HeLa-JRFL Env/CEM21 cell fusion, luciferase; inhibition, % at 12.3 µM; 1.1% of 360,000 active;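 active = mean replicate inhibition score of at least 50 and every replicate individually at or above 50; inconclusive = only one of the two criteria met; inactive = mean below 50 and not all replicates reaching 50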;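 also: 0% = plate neutral controls and 100% = maraviroc near 300 nM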
EWS-Fli block = inhibitors of EWS/Fli oncoprotein transcriptional activity | AID 651661 | A673 NR0B1-luciferase reporter, viability-normalised | 0.67% of 350,000 active | inhibition, % at 12.6 µM;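 active = mean inhibition of at least 50% after viability correction, with every replicate also passing that limit; inconclusive = mean reaches 50% but only one of two replicates passes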;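 also: firefly luciferase signal divided by Alamar Blue viability fluorescence both relative to DMSO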
AF4-AF9 inh = blocks AF4 peptide binding to human AF9; AlphaScreen, biotin-AF4 peptide binding to FLAG-AF9; inhibition, % at 10 µM; 0.47% of 350,000 active;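 active = every replicate reaching a set inhibition limit, whatever the replicate mean, cut at about 25% in these data; inconclusive = mean inhibition reaches that limit but some replicates miss it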;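 also: 0% = plate neutral control median and 100% = total signal loss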
Target sequence (P42568 whole entry, looked up): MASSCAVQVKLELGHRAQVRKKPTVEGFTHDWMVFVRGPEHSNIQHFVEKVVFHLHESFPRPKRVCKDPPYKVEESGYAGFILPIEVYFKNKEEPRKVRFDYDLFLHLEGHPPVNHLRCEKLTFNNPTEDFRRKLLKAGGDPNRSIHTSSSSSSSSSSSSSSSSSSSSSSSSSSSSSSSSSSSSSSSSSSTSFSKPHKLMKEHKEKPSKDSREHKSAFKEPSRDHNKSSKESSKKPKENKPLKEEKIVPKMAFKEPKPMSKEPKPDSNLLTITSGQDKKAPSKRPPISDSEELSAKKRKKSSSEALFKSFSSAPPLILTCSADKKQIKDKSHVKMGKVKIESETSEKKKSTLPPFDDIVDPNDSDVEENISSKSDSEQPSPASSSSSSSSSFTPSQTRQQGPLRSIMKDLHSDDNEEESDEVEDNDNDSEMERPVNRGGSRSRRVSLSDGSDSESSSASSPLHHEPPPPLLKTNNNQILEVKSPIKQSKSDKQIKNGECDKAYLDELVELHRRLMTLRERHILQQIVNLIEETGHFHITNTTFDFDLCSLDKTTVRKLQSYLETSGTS
FN deposit inh = fibronectin deposition inhibition; AH1F fibroblasts, Alexa488-fibronectin deposition fluorescence, overnight; inhibition, % at 12.6 µM; 0.086% of 350,000 active; AID 743247;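 active = mean inhibition across replicates of 30% or more, regardless of how many single replicates reach that level; inconclusive = mean under 30% yet at least half of replicates reach 30%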;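 also: positive control wells lacked labelled fibronectin entirely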
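Test system: AH1F fibroblast monolayer depositing Alexa488-labelled fibronectin into matrix. Input: 10000 cells per well. Technique: fluorescence, ex 485 nm, em 525 nm. Buffer or medium: DMEM plus 2% serum, read in PBS. Timing: 1 h cell adhesion before compound, then overnight fibronectin incubation. Compound: single dose, pinned. Read-out basis: inhibition from reduced deposited-fibronectin fluorescence.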
Glyco luc inh = N-linked glycosylation inhibition; D54 ERlucT glycosylation luciferase reporter, 24 h; percent of 100 nM tunicamycin response; reporter increase, % at 12.5 µM; 0.23% of 360,000 active;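 active = mean luciferase reporter signal, scaled so untreated is 0 and the glycosylation-blocking control 100, at or above a set limit in every replicate; inconclusive = mean reaches the limit but not every replicate does; inactive = mean below the limit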;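 also: luciferase carries N-glycosylation sites so blocking glycosylation raises the light; 0% = median of neutral control wells and 100% = median of 100 nM tunicamycin wells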
PAX8 inh HTS = inhibitors of PAX8 transcriptional activity in RMG-I cells | 1.2% of 360,000 active | inhibition, % at 12.6 µM | RMG-I TPO-luciferase reporter, SteadyGlo, 24 h;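 active = mean replicate inhibition at least 60% with every replicate also reaching 60%; inconclusive = only one of the two criteria is met; inactive = mean below 60% and not all replicates reaching 60%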;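 also: luciferase light reporting Pax8 driven TPO promoter activity; plate controls were median of neutral control wells for no effect and mitoxantrone controls for full effect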
Numbers without * were called inactive; [ ] = dose if it differs, or a comment. A selection: hits, their analogues and other compounds. The true share with any hit is near 2.5%.

Screening COc1cccc(-c2ccc3c(c2)[C@@H]2[C@@H](CCN2C(=O)CC2CC2)[C@H](CO)N3C)c1 returned EWS-Fli block -4.1, FN deposit inh 2.7 and PAX8 inh HTS 66.8*.
`COc1cc(CNCc2ccncc2)cc(Br)c1OCc1ccccc1F` gave HIV Env fusion 67.4* and Glyco luc inh -5.5.
`N#C[C@H]1[C@H](c2ccc(-c3cccc(F)c3)cc2)[C@H](CO)N1C(=O)NC1CCCC1` gave HIV Env fusion 47.6[16.7 µM], EWS-Fli block 13.7, AF4-AF9 inh -1.3, FN deposit inh 10.0 and PAX8 inh HTS -7.6.
Screening Oc1ccc(C[C@H]2CNC(=S)N2CC2CCCN2C[C@H](Cc2ccc(O)cc2)N2C[C@H](Cc3ccccc3)N(CC3CCCCCC3)C2=S)cc1 (stereo partly drawn) returned HIV Env fusion 60.6*, EWS-Fli block 20.4, AF4-AF9 inh -80.1, FN deposit inh -50.1, Glyco luc inh -7.5 and PAX8 inh HTS 90.0*.
`Cc1cc(/C=N/N2CCN(C)CC2)c(C)n1-c1ccc(Cl)cc1` gave HIV Env fusion -9.4, EWS-Fli block -16.1, AF4-AF9 inh 48.3*, FN deposit inh -3.7, Glyco luc inh -3.4 and PAX8 inh HTS -1.7.
COCC#Cc1ccc2c(c1)O[C@@H](CN(C)S(=O)(=O)c1ccc(F)cc1)[C@@H](C)CN([C@H](C)CO)S2(=O)=O was read as HIV Env fusion -4.9[16.7 µM], EWS-Fli block 4.6 and AF4-AF9 inh -4.8.
Screening O=[N+]([O-])c1ccc(N=Nc2ncc[nH]2)cc1 returned HIV Env fusion -204.4, EWS-Fli block 62.6*, AF4-AF9 inh 0.1, FN deposit inh 6.8, Glyco luc inh -1.3 and PAX8 inh HTS 74.3*.
Screening CCOC(=O)c1cc2c(C)n(-c3ccc(C)cc3)c(C)c2ccc1=O returned HIV Env fusion -228.6 and Glyco luc inh -13.1.
`C[C@@H]1CN([C@@H](C)CO)C(=O)c2cc(NC(=O)Nc3ccc(F)cc3)ccc2O[C@@H](C)CCCCO[C@H]1CN(C)Cc1ccc(C(F)(F)F)cc1` gave HIV Env fusion 27.3[16.7 µM], EWS-Fli block 14.9, AF4-AF9 inh 0.3, FN deposit inh -3.1 and PAX8 inh HTS 83.7*.
`CCOC(=O)[C@]12CCCC=C1N(Cc1cccc3ccccc13)C(=O)[C@H](CC(=O)N1CCN(C(=O)c3ccco3)CC1)C2` gave HIV Env fusion -3.8, EWS-Fli block 2.3, AF4-AF9 inh 8.0, FN deposit inh -0.5 and PAX8 inh HTS 84.5*.
Screening CCc1ccc(C(=O)CN2C(=O)NC(C)(c3ccc(C)cc3)C2=O)cc1 (stereo not drawn) returned HIV Env fusion 69.1*, EWS-Fli block 2.0, AF4-AF9 inh -0.9, FN deposit inh -1.3, Glyco luc inh -0.2 and PAX8 inh HTS -8.7.
Screening C[C@@H]1CN([C@H](C)CO)C(=O)c2cc(NS(=O)(=O)c3ccc(Cl)cc3)ccc2O[C@H]1CN(C)S(=O)(=O)c1ccccc1 returned HIV Env fusion -4.2[16.7 µM], EWS-Fli block -6.6 and PAX8 inh HTS -1.3.
For COc1ccc([C@@H]2[C@@H]3C(=O)N(C(C)(C)C)C(=O)[C@@H]3[C@]3(Cc4ccccc4)C(=O)N(c4cccc(Cl)c4)C(=O)N23)cc1 the results were HIV Env fusion 79.7*, EWS-Fli block -4.8, AF4-AF9 inh 3.7, FN deposit inh 0.3, Glyco luc inh inconclusive and PAX8 inh HTS 15.2.
Screening O=S(=O)(c1ccccc1)N1CCN(c2nc3ccccc3s2)CC1 returned HIV Env fusion -58.8, FN deposit inh -2.8 and Glyco luc inh 1.3.
`C[C@H]1CCCCO[C@H](CN(C)Cc2ccccc2)[C@@H](C)CN([C@@H](C)CO)C(=O)c2cc(NS(=O)(=O)c3ccc(Cl)cc3)ccc2O1` gave HIV Env fusion 47.3[16.7 µM], EWS-Fli block 5.5, AF4-AF9 inh 7.4, FN deposit inh 4.1 and PAX8 inh HTS 39.6.
C[C@@H]1CN([C@@H](C)CO)C(=O)c2cccc(NS(=O)(=O)c3cn(C)cn3)c2O[C@H]1CN(C)Cc1ccc(C(=O)Nc2ccccc2N)cc1 was read as EWS-Fli block -4.7, AF4-AF9 inh 3.4, FN deposit inh 2.0 and PAX8 inh HTS -26.4.
For COc1ccc(CNC(=O)COc2ccc(C(=O)c3ccc(F)cc3)cc2)cc1 the results were HIV Env fusion 6.0, EWS-Fli block 14.4, AF4-AF9 inh 5.3, FN deposit inh 9.4, Glyco luc inh 15.8 and PAX8 inh HTS 8.6.
`O=C(CCCC(=O)N(c1ccc2c(c1)OCCO2)C(C(=O)NC1CCCCC1)c1ccc(F)cc1)Nc1ccccn1` (stereo not drawn) gave HIV Env fusion 69.1*, FN deposit inh -4.8 and Glyco luc inh 3.6.
`C[C@H](CO)N1C[C@H](C)[C@H](CN(C)C(=O)c2ccc3c(c2)OCO3)Oc2cc(C#Cc3ccccc3F)ccc2S1(=O)=O` gave HIV Env fusion 40.2[16.7 µM], EWS-Fli block 19.1, AF4-AF9 inh -0.7 and PAX8 inh HTS 56.0.
`COc1ccc(C(=O)NC(CO)c2nnc(SCc3ccc(Cl)c(Cl)c3)n2C)cc1` (stereo not drawn) gave Glyco luc inh 2.1.
For O=C(C1CC1)N1CC(=O)N2[C@H](C1)[C@H](c1ccc(C#Cc3cccc(F)c3)cc1)[C@@H]2CO the results were EWS-Fli block 2.2, AF4-AF9 inh -3.5, FN deposit inh 8.0 and PAX8 inh HTS 68.6*.
`CC(=O)N1c2ccc(S(=O)(=O)N3CCCC3C(=O)Nc3cccc(F)c3)cc2CC1C` (stereo not drawn) gave HIV Env fusion 1.7, EWS-Fli block 10.6, AF4-AF9 inh 0.0, FN deposit inh -2.5, Glyco luc inh 2.3 and PAX8 inh HTS 3.2.
CCOC(=O)COc1ccc(S(=O)(=O)NCc2ccncc2)cc1 was read as Glyco luc inh -0.4.
`Cc1noc(C)c1NC(=O)N(C)C[C@@H]1Oc2cc(C#CCC3CCCC3)ccc2S(=O)(=O)N([C@H](C)CO)C[C@@H]1C` gave EWS-Fli block 1.9, AF4-AF9 inh 20.3, FN deposit inh -31.7 and PAX8 inh HTS 27.0.
For C[C@H](CO)N1C[C@H](C)[C@H](CN(C)Cc2ccc3c(c2)OCCN3C)OCc2ccccc2-c2c(n(C)c3ccccc23)C1=O the results were EWS-Fli block 7.4, AF4-AF9 inh 18.4, FN deposit inh -12.0 and PAX8 inh HTS -2.3.
For Cc1ccc(S(=O)(=O)Nc2ccc3c(c2)C(=O)N([C@H](C)CO)C[C@H](C)[C@@H](CN(C)S(=O)(=O)c2ccc(Cl)cc2)OCCCC[C@H](C)O3)cc1 the results were HIV Env fusion 31.2[16.7 µM], EWS-Fli block 17.8, FN deposit inh -7.5 and PAX8 inh HTS 94.9*.
C[C@@H]1CN([C@H](C)CO)C(=O)c2cccc(NC(=O)Nc3ccc(C(F)(F)F)cc3)c2O[C@H]1CN(C)Cc1ccc(C(F)(F)F)cc1 was read as HIV Env fusion 59.0*[16.7 µM], EWS-Fli block 2.7, AF4-AF9 inh -1.0 and PAX8 inh HTS -3.6.
For O=c1[nH]c(=O)n([C@H]2C[C@H](O)[C@@H](CO)O2)cc1I the results were HIV Env fusion -71.2, EWS-Fli block -2.0, AF4-AF9 inh -1.4, FN deposit inh -3.5, Glyco luc inh 55.1* and PAX8 inh HTS -11.4.
C[C@@H]1CN([C@H](C)CO)C(=O)c2cc(C3=CCCCC3)cnc2O[C@@H]1CN(C)S(C)(=O)=O was read as HIV Env fusion -4.4[16.7 µM] and EWS-Fli block 7.2.
